{"source": "ChEMBL document CHEMBL2046306", "about": "“Synthesis of 6-substituted 9-methoxy-11H-indeno[1,2-c]quinoline-11-one derivatives as potential anticancer agents” (Bioorg Med Chem, 2012)", "key": {"NCI-H460 [1]": {"system": "NCI-H460", "assay": "Antiproliferative activity against human NCI-H460 cells assessed as growth at 100 uM after 48 hrs by alamar blue assay", "assay_type": "functional", "settings": "NCI-H460, 48 h, read-out: Activity", "summary_of_the_method": "(§1)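 Single-dose prescreen in a three-line NCI panel (NCI-H460, MCF7, SF-268). Cells were inoculated and preincubated on microtiter plates, then exposed to test agent at 100 μM for 48 h. Alamar blue end-point. Growth is expressed as percent of untreated control cells.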"}, "MCF7": {"system": "MCF7", "assay": "Antiproliferative activity against human MCF7 cells assessed as growth at 100 uM after 48 hrs by alamar blue assay", "assay_type": "functional", "settings": "MCF7, 48 h, read-out: Activity", "summary_of_the_method": "as §1"}, "SF-268": {"system": "SF-268", "assay": "Antiproliferative activity against human SF268 cells assessed as growth at 100 uM after 48 hrs by alamar blue assay", "assay_type": "functional", "settings": "SF-268, 48 h, read-out: Activity", "summary_of_the_method": "as §1"}, "CCRF-CEM": {"system": "CCRF-CEM", "assay": "Growth inhibition of human CCRF-CEM cells after 48 hrs by sulforhodamine B assay", "assay_type": "functional", "summary_of_the_method": "(§2)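 NCI 60-line screen. Cells grown in RPMI 1640 with 5% FBS and 2 mM L-glutamine, seeded at 5000–40,000 cells/well, preincubated 24 h at 37 °C. Five 10-fold dilutions added, highest well concentration 10E-4 M. Incubated 48 h in 5% CO₂ at 100% humidity. Sulforhodamine B read-out by optical density; GI50 taken from dose-response curves versus control.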"}, "SR": {"system": "SR", "assay": "Growth inhibition of human SR cells after 48 hrs by sulforhodamine B assay", "assay_type": "functional", "summary_of_the_method": "(§3)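 NCI 60-line screen. Cells grown in RPMI 1640 with 5% FBS and 2 mM L-glutamine, seeded at 5000-40,000 cells/well and preincubated 24 h at 37 °C. Compounds added at five 10-fold dilutions, highest well concentration 10E-4 M. Exposure 48 h in 5% CO2 at 100% humidity. Endpoint is sulforhodamine B with optical density read-out. GI50 is the concentration giving 50% growth inhibition versus control.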"}, "A549": {"system": "A549", "assay": "Growth inhibition of human A549 cells after 48 hrs by sulforhodamine B assay", "assay_type": "functional, cell-based", "settings": "A549, 48 h", "summary_of_the_method": "as §2"}, "HCT-116": {"system": "HCT-116", "assay": "Growth inhibition of human HCT116 cells after 48 hrs by sulforhodamine B assay", "assay_type": "functional", "settings": "HCT-116, 48 h", "summary_of_the_method": "as §2"}, "U-251": {"system": "U-251", "assay": "Growth inhibition of human U251 cells after 48 hrs by sulforhodamine B assay", "assay_type": "functional", "settings": "U-251, 48 h", "summary_of_the_method": "as §3"}, "SK-MEL-5": {"system": "SK-MEL-5", "assay": "Growth inhibition of human SK-MEL-5 cells after 48 hrs by sulforhodamine B assay", "assay_type": "functional", "settings": "SK-MEL-5, 48 h", "summary_of_the_method": "as §3"}, "IGROV-1": {"system": "IGROV-1", "assay": "Growth inhibition of human IGROV1 cells after 48 hrs by sulforhodamine B assay", "assay_type": "functional", "settings": "IGROV-1, 48 h", "summary_of_the_method": "as §2"}, "DU-145": {"system": "DU-145", "assay": "Growth inhibition of human DU145 cells after 48 hrs by sulforhodamine B assay", "assay_type": "functional", "settings": "DU-145, 48 h", "summary_of_the_method": "as §2"}, "[2]": {"assay": "Growth inhibition of human Hs 578T cells after 48 hrs by sulforhodamine B assay", "assay_type": "functional", "summary_of_the_method": "as §2"}, "NCI-H460 [3]": {"system": "NCI-H460", "assay": "Cell cycle arrest in human NCI-H460 cells assessed as accumulation at G1 phase at 1 uM after 24 hrs by propidium iodide staining-based flow cytometric analysis (reference value: 66.2 +/- 2.1%)", "assay_type": "functional"}, "NCI-H460 [4]": {"system": "NCI-H460", "assay": "Cell cycle arrest in human NCI-H460 cells assessed as accumulation at G1 phase at 5 uM after 24 hrs by propidium iodide staining-based flow cytometric analysis (reference value: 66.2 +/- 2.1%)", "assay_type": "functional"}, "NCI-H460 [5]": {"system": "NCI-H460", "assay": "Cell cycle arrest in human NCI-H460 cells assessed as accumulation at G1 phase at 10 uM after 24 hrs by propidium iodide staining-based flow cytometric analysis (reference value: 66.2 +/- 2.1%)", "assay_type": "functional"}, "NCI-H460 [6]": {"system": "NCI-H460", "assay": "Cell cycle arrest in human NCI-H460 cells assessed as accumulation at S phase at 1 uM after 24 hrs by propidium iodide staining-based flow cytometric analysis (reference value: 14.3 +/- 1.9%)", "assay_type": "functional"}, "NCI-H460 [7]": {"system": "NCI-H460", "assay": "Cell cycle arrest in human NCI-H460 cells assessed as accumulation at S phase at 5 uM after 24 hrs by propidium iodide staining-based flow cytometric analysis (reference value: 14.3 +/- 1.9%)", "assay_type": "functional"}, "NCI-H460 [8]": {"system": "NCI-H460", "assay": "Cell cycle arrest in human NCI-H460 cells assessed as accumulation at S phase at 10 uM after 24 hrs by propidium iodide staining-based flow cytometric analysis (reference value: 14.3 +/- 1.9%)", "assay_type": "functional"}, "NCI-H460 [9]": {"system": "NCI-H460", "assay": "Cell cycle arrest in human NCI-H460 cells assessed as accumulation at G2/M phase at 1 uM after 24 hrs by propidium iodide staining-based flow cytometric analysis (reference value: 18.6 +/- 1.7%)", "assay_type": "functional"}, "NCI-H460 [10]": {"system": "NCI-H460", "assay": "Cell cycle arrest in human NCI-H460 cells assessed as accumulation at G2/M phase at 5 uM after 24 hrs by propidium iodide staining-based flow cytometric analysis (reference value: 18.6 +/- 1.7%)", "assay_type": "functional"}, "NCI-H460 [11]": {"system": "NCI-H460", "assay": "Cell cycle arrest in human NCI-H460 cells assessed as accumulation at G2/M phase at 10 uM after 24 hrs by propidium iodide staining-based flow cytometric analysis (reference value: 18.6 +/- 1.7%)", "assay_type": "functional"}, "NCI-H460 [12]": {"system": "NCI-H460", "assay": "Induction of apoptosis in human NCI-H460 cells assessed as accumulation at sub-G1 phase at 1 uM after 24 hrs by propidium iodide staining-based flow cytometric analysis (reference value: 0.9 +/- 0.3%)", "assay_type": "functional"}, "NCI-H460 [13]": {"system": "NCI-H460", "assay": "Induction of apoptosis in human NCI-H460 cells assessed as accumulation at sub-G1 phase at 5 uM after 24 hrs by propidium iodide staining-based flow cytometric analysis (reference value: 0.9 +/- 0.3%)", "assay_type": "functional"}, "NCI-H460 [14]": {"system": "NCI-H460", "assay": "Induction of apoptosis in human NCI-H460 cells assessed as accumulation at sub-G1 phase at 10 uM after 24 hrs by propidium iodide staining-based flow cytometric analysis (reference value: 0.9 +/- 0.3%)", "assay_type": "functional"}, "NCI-H460 [15]": {"system": "NCI-H460", "assay": "Induction of apoptosis in human NCI-H460 cells assessed as cell shrinkage at 10 uM after 24 hrs by light microscopic analysis relative to control", "assay_type": "functional, cell-based", "summary_of_the_method": "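H460 cells exposed to DMSO or compound (1.0-10.0 μM) for 24 h at 37 °C, then photographed under a light microscope for morphology.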"}, "Nucleic Acid [16]": {"system": "Nucleic Acid", "assay": "Binding affinity to Escherichia coli pBR322 assessed as DNA unwinding at 10 to 100 uM after 12 hrs by ethidium bromide staining-based agarose gel electrophoresis", "assay_type": "nucleic-acid assay", "summary_of_the_method": "(§4)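 Negatively supercoiled pBR322 plasmid (400 ng) incubated with the test compound in TE buffer, pH 8.0, for 12 h at room temperature. Loading buffer contained sarkosyl, bromophenol blue and glycerol. Samples run on 1% agarose at 6 V/cm for 2.5 h in TAE, pH 8.5. Ethidium bromide stain, imaged under UV; unwinding read as reduced mobility of form I DNA.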"}, "Nucleic Acid [17]": {"system": "Nucleic Acid", "assay": "Binding affinity to Escherichia coli pBR322 assessed as DNA unwinding at 1000 uM after 12 hrs by ethidium bromide staining-based agarose gel electrophoresis", "assay_type": "nucleic-acid assay", "summary_of_the_method": "as §4"}, "NCI-H460 [18]": {"system": "NCI-H460", "assay": "Induction of apoptosis in human NCI-H460 cells assessed as PARP cleavage after 24 hrs by Western blot analysis", "assay_type": "functional, cell-based", "summary_of_the_method": "(§5)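 Treated H460 cells washed in cold PBS and lysed 30 min on ice in Tris-HCl pH 7.5/NP-40 buffer with protease and phosphatase inhibitors. Lysate spun at 12,000g. Protein measured by Bradford; 20 µg resolved on 10% SDS-PAGE and transferred to PVDF. Blocked with 5% milk, then primary antibody 2 h and secondary 30 min. Detected by ECL for PARP, procaspase-3 and procaspase-8.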"}, "NCI-H460 [19]": {"system": "NCI-H460", "assay": "Induction of apoptosis in human NCI-H460 cells assessed as induction of caspase 3 activity after 24 hrs by Western blot analysis", "assay_type": "functional, cell-based", "summary_of_the_method": "as §5"}, "NCI-H460 [20]": {"system": "NCI-H460", "assay": "Induction of apoptosis in human NCI-H460 cells assessed as induction of caspase 8 activity after 24 hrs by Western blot analysis", "assay_type": "functional, cell-based", "summary_of_the_method": "as §5"}, "NCI-H460 [21]": {"system": "NCI-H460", "assay": "Growth inhibition of human NCI-H460 cells after 48 hrs by sulforhodamine B assay", "assay_type": "functional", "settings": "NCI-H460, 48 h", "summary_of_the_method": "as §2"}}, "note": "Active and inactive are the calls of the source. No cut-off for these calls is given here."}
{"smiles": "COc1ccc2c(c1)C(=O)c1c-2c(NCCCN(C)C)nc2ccccc12", "values": [{"measurement": "growth at 100 µM", "setting": "NCI-H460 [1]", "result": 0, "unit": "%"}, {"measurement": "growth at 100 µM", "setting": "MCF7", "result": 0, "unit": "%"}, {"measurement": "growth at 100 µM", "setting": "SF-268", "result": 0, "unit": "%"}, {"measurement": "GI50", "setting": "CCRF-CEM", "result": 3390, "unit": "nM"}, {"measurement": "GI50", "setting": "SR", "result": 1100, "unit": "nM"}, {"measurement": "GI50", "setting": "A549", "result": 1860, "unit": "nM"}, {"measurement": "GI50", "setting": "HCT-116", "result": 1260, "unit": "nM"}, {"measurement": "GI50", "setting": "U-251", "result": 1100, "unit": "nM"}, {"measurement": "GI50", "setting": "SK-MEL-5", "result": 3890, "unit": "nM"}, {"measurement": "GI50", "setting": "IGROV-1", "result": 6920, "unit": "nM"}, {"measurement": "GI50", "setting": "DU-145", "result": 6610, "unit": "nM"}, {"measurement": "GI50", "setting": "[2]", "result": 3720, "unit": "nM"}, {"measurement": "Activity", "setting": "NCI-H460 [3]", "result": 58.1, "unit": "%"}, {"measurement": "Activity", "setting": "NCI-H460 [4]", "result": 49.2, "unit": "%"}, {"measurement": "Activity", "setting": "NCI-H460 [5]", "result": 41.4, "unit": "%"}, {"measurement": "Activity", "setting": "NCI-H460 [6]", "result": 10.1, "unit": "%"}, {"measurement": "Activity", "setting": "NCI-H460 [7]", "result": 9.1, "unit": "%"}, {"measurement": "Activity", "setting": "NCI-H460 [8]", "result": 11.8, "unit": "%"}, {"measurement": "Activity", "setting": "NCI-H460 [9]", "result": 28.1, "unit": "%"}, {"measurement": "Activity", "setting": "NCI-H460 [10]", "result": 33.5, "unit": "%"}, {"measurement": "Activity", "setting": "NCI-H460 [11]", "result": 21.5, "unit": "%"}, {"measurement": "Activity", "setting": "NCI-H460 [12]", "result": 3.7, "unit": "%"}, {"measurement": "Activity", "setting": "NCI-H460 [13]", "result": 8.2, "unit": "%"}, {"measurement": "Activity", "setting": "NCI-H460 [14]", "result": 25.3, "unit": "%"}, {"measurement": "Activity", "setting": "NCI-H460 [15]", "result": "Active"}, {"measurement": "Activity", "setting": "Nucleic Acid [16]", "result": "Active"}, {"measurement": "Activity", "setting": "Nucleic Acid [17]", "result": "inactive"}, {"measurement": "Activity", "setting": "NCI-H460 [18]", "result": "Dose-dependent effect"}, {"measurement": "Activity", "setting": "NCI-H460 [19]", "result": "Dose-dependent effect"}, {"measurement": "Activity", "setting": "NCI-H460 [20]", "result": "Dose-dependent effect"}, {"measurement": "GI50", "setting": "NCI-H460 [21]", "result": 1330, "unit": "nM"}]}
